SMILES strings stand for the structures. In brackets after ≈: the same amount, converted by molar mass.

Experiment [1] deals with Mycobacterium tuberculosis. Kind of experiment: Antimicrobial activity against Mycobacterium tuberculosis H37Rv by two-fold serial dilution method. It is filed as functional. The method, boiled down: (§1)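 Classical test-tube successive two-fold dilution in Youmans' modification of Proskauer and Beck liquid medium with 10% bovine serum. Inocula from 14-day-old cultures. Compounds dissolved in ethylene glycol (stock 10 mg/mL), diluted in medium to 0.75–100 µg/mL. Incubated at 37 °C. MIC is the lowest concentration inhibiting growth relative to a compound-free control.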

Experiment [2] concerns Mycobacterium tuberculosis. Briefly: Antimicrobial activity against Mycobacterium tuberculosis Spec. 210 by two-fold serial dilution method. The format is functional. The method, boiled down: as §1
Experiment [3] deals with Mycobacterium tuberculosis. Briefly: Antimicrobial activity against Mycobacterium tuberculosis Spec. 192 by two-fold serial dilution method. The format is functional. In a few lines: as §1
For experiment [4], the system named is A549. Briefly: Cytotoxicity against human A549 cells assessed as growth inhibition after 120 hrs by MTT assay. The format is functional, cell-based. Particulars: A549, 120 h. The method, boiled down:
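A549 cells were seeded at 4x10^3/well in RPMI1640 with 10% FBS and penicillin/streptomycin and attached overnight. Compounds were added from DMSO stocks at 200-fold concentration, with DMSO-only controls, and cells were exposed continuously for 120 h at 37 °C in 5% CO2. MTT (4 mg/mL in PBS) was added for 4 h, formazan dissolved in DMSO, and A540 read versus untreated cells. IC50 was taken as 50% growth inhibition; at least two independent experiments in duplicate.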
A general note: Tetrazolium assays rely on reduction of a dye to a coloured formazan, in cell work by metabolically active cells.

Experiment [5] has as its system LLC-PK1. Briefly: Cytotoxicity against pig LLC-PK1 cells assessed as growth inhibition after 120 hrs by MTT assay. The format is cell-based. To be noted: Sus scrofa, LLC-PK1, 120 h. The method, boiled down:
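LLC-PK1 cells were seeded at 1.25x10^4/well in Medium 199 with 3% FBS and penicillin/streptomycin and attached overnight. Compounds were added from DMSO stocks at 200-fold concentration, with DMSO-only controls, and cells were exposed continuously for 120 h at 37 °C in 5% CO2. MTT (4 mg/mL in PBS) was added for 4 h, formazan dissolved in DMSO, and A540 read versus untreated cells. IC50 was taken as 50% growth inhibition; at least two independent experiments in duplicate.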

Usually MIC stands for the smallest concentration in the dilution series that meets the test's criterion for growth inhibition. As to `Cc1ccc2[nH]c(CCC3CCCCC3)nc2c1`, the MIC in experiment [1], in experiment [2] and in experiment [3] was 1.5 µg/mL (≈ 6.19 µM) in each case.

Take `Fc1ccc2[nH]c(CCC3CCCCC3)nc2c1`: the MIC in experiment [1], in experiment [2] and in experiment [3] was 3.1 µg/mL (≈ 12.6 µM) each time.

One may read the IC50 as the midpoint of a concentration-inhibition curve. On to `Clc1ccc2[nH]c(CCC3CCCCC3)nc2c1`, for which the IC50 in experiment [4] is 10.9 µM; in experiment [5], 17.1 µM. Moreover, the MIC in experiment [1], in experiment [2] and in experiment [3] was 0.75 µg/mL (≈ 2.85 µM) throughout.

Take `Brc1ccc2[nH]c(CCC3CCCCC3)nc2c1`: the IC50 in experiment [4] came out at 13.4 µM; in experiment [5], 32.6 µM. The MIC in experiment [1], in experiment [2] and in experiment [3] was 0.75 µg/mL (≈ 2.44 µM) in each case.

In the case of `O=[N+]([O-])c1ccc2[nH]c(CCC3CCCCC3)nc2c1`, the MIC in experiment [1], in experiment [2] and in experiment [3] was 3.1 µg/mL (≈ 11.3 µM) throughout.

For `Cc1cc2nc(CCC3CCCCC3)[nH]c2cc1C`, the concentration for half-maximal inhibition (IC50) in experiment [4] worked out at 11.2 µM; in experiment [5] it was 43.9 µM. Also, the MIC in experiment [1], in experiment [2] and in experiment [3] was 0.75 µg/mL (≈ 2.93 µM) each time.

With `Clc1cc2nc(CCC3CCCCC3)[nH]c2cc1Cl`, the results for the half-inhibitory concentration (IC50) in experiment [4] and in experiment [5] were 11.1 µM and 9.62 µM, respectively. Further, the minimum inhibitory concentration (MIC) in experiment [1], in experiment [2] and in experiment [3] was 0.75 µg/mL (≈ 2.52 µM) in each case.

Take `Fc1ccc2[nH]c(CCCC3CCCCC3)nc2c1`: the MIC in experiment [1], in experiment [2] and in experiment [3] was 6.2 µg/mL (≈ 23.8 µM) each time.

As to `Cc1cc2nc(CCCC3CCCCC3)[nH]c2cc1C`, the MIC worked out at 25 µg/mL (≈ 92.4 µM) in experiment [1], 6.2 µg/mL (≈ 22.9 µM) in experiment [2] and 6.2 µg/mL (≈ 22.9 µM) in experiment [3].

Take `Clc1cc2nc(CCCC3CCCCC3)[nH]c2cc1Cl`: the MIC in experiment [1] turned out to be 12.5 µg/mL (≈ 40.2 µM); in experiment [2] it was 6.2 µg/mL (≈ 19.9 µM); in experiment [3] it was 6.2 µg/mL (≈ 19.9 µM).

On to `Cc1ccc2[nH]c(CCCc3ccccc3)nc2c1`, for which the MIC in experiment [1] was determined as 25 µg/mL (≈ 99.9 µM); in experiment [2] it was 100 µg/mL (≈ 399 µM); in experiment [3] it was 6.2 µg/mL (≈ 24.8 µM).

On to `Fc1ccc2[nH]c(CCCc3ccccc3)nc2c1`, for which the minimal inhibitory concentration (MIC) came out at 12.5 µg/mL (≈ 49.2 µM) in experiment [1], 50 µg/mL (≈ 197 µM) in experiment [2] and 50 µg/mL (≈ 197 µM) in experiment [3].

Consider `Cc1cc2nc(CCCc3ccccc3)[nH]c2cc1C`, for which the MIC in experiment [1], in experiment [2] and in experiment [3] was 6.2 µg/mL (≈ 23.5 µM) in each case.

As to `Clc1cc2nc(CCCc3ccccc3)[nH]c2cc1Cl`, the MIC in experiment [1], in experiment [2] and in experiment [3] was 6.2 µg/mL (≈ 20.3 µM) in each case.

Turning to `CS(=O)(=O)n1c(CCCc2ccccc2)nc2cc(F)ccc21`, the MIC in experiment [1], in experiment [2] and in experiment [3] was 50 µg/mL (≈ 150 µM) each time.

In the case of `O=S(=O)(c1ccccc1)n1c(CCCc2ccccc2)nc2cc(F)ccc21`, the MIC in experiment [1] came to 100 µg/mL (≈ 254 µM); in experiment [2], 50 µg/mL (≈ 127 µM); in experiment [3] it was 100 µg/mL (≈ 254 µM).

Regarding `c1ccc(-c2ccnc(-c3nc4ccccc4[nH]3)c2)cc1`, the minimal inhibitory concentration (MIC) is 12.5 µg/mL (≈ 46.1 µM) in experiment [1], 6.2 µg/mL (≈ 22.9 µM) in experiment [2] and 6.2 µg/mL (≈ 22.9 µM) in experiment [3].

In the case of `Cc1ccc2[nH]c(-c3cc(-c4ccccc4)ccn3)nc2c1`, the minimal inhibitory concentration (MIC) was found to be 3.1 µg/mL (≈ 10.9 µM) in experiment [1], 3.1 µg/mL (≈ 10.9 µM) in experiment [2] and 6.2 µg/mL (≈ 21.7 µM) in experiment [3].

In the case of `Fc1ccc2[nH]c(-c3cc(-c4ccccc4)ccn3)nc2c1`, the MIC came out at 6.2 µg/mL (≈ 21.4 µM) in experiment [1], 6.2 µg/mL (≈ 21.4 µM) in experiment [2] and 12.5 µg/mL (≈ 43.2 µM) in experiment [3].

Consider `Clc1ccc2[nH]c(-c3cc(-c4ccccc4)ccn3)nc2c1`, for which the MIC in experiment [1] worked out at 12.5 µg/mL (≈ 40.9 µM); in experiment [2], 6.2 µg/mL (≈ 20.3 µM); in experiment [3], 12.5 µg/mL (≈ 40.9 µM).

For `Brc1ccc2[nH]c(-c3cc(-c4ccccc4)ccn3)nc2c1`, the MIC in experiment [1] is 12.5 µg/mL (≈ 35.7 µM); in experiment [2], 6.5 µg/mL (≈ 18.6 µM); in experiment [3] it was 12.5 µg/mL (≈ 35.7 µM).

For `Cc1cc2nc(-c3cc(-c4ccccc4)ccn3)[nH]c2cc1C`, the MIC in experiment [1] was 25 µg/mL (≈ 83.5 µM); in experiment [2], 12.5 µg/mL (≈ 41.8 µM); in experiment [3], 12.5 µg/mL (≈ 41.8 µM).

With `c1ccc(-c2ccnc(-c3nc4cccnc4[nH]3)c2)cc1`, the MIC in experiment [1], in experiment [2] and in experiment [3] was 12.5 µg/mL (≈ 45.9 µM) in each case.

With `Brc1cnc2[nH]c(-c3cc(-c4ccccc4)ccn3)nc2c1`, the MIC in experiment [1], in experiment [2] and in experiment [3] was 25 µg/mL (≈ 71.2 µM) in each case.

With `c1ccc(-c2ccnc(-c3nc4ccncc4[nH]3)c2)cc1`, the minimal inhibitory concentration (MIC) came to 12.5 µg/mL (≈ 45.9 µM) in experiment [1], 3.1 µg/mL (≈ 11.4 µM) in experiment [2] and 12.5 µg/mL (≈ 45.9 µM) in experiment [3].

For `NNC(=O)c1ccncc1` [ISONIAZID], the MIC in experiment [1] came out at 12.5 µg/mL (≈ 91.1 µM); in experiment [2], 25 µg/mL (≈ 182 µM); in experiment [3] it was 12.5 µg/mL (≈ 91.1 µM).

For the compound `NC(=O)c1cnccn1` [PYRAZINAMIDE], the minimal inhibitory concentration (MIC) in experiment [1] is 25 µg/mL (≈ 203 µM); in experiment [2], greater than 400 µg/mL; in experiment [3], 25 µg/mL (≈ 203 µM).

As to `CO[C@H]1/C=C/O[C@@]2(C)Oc3c(C)c(O)c4c(O)c(c(/C=N/N5CCN(C)CC5)c(O)c4c3C2=O)NC(=O)/C(C)=C\C=C\[C@H](C)[C@H](O)[C@@H](C)[C@@H](O)[C@@H](C)[C@H](OC(C)=O)[C@@H]1C` [RIFAMPIN], the results for the MIC in experiment [1], in experiment [2] and in experiment [3] were 1.2 µg/mL (≈ 1.46 µM), 2.5 µg/mL (≈ 3.04 µM) and 1.2 µg/mL (≈ 1.46 µM), respectively.

For the origin of these results see ChEMBL document CHEMBL3352568, “Synthesis and evaluation of in vitro antimycobacterial activity of novel 1H-benzo[d]imidazole derivatives and analogues” (Eur J Med Chem, 2015).
